Experimental data taken from PubChem BioAssay AID504382 (The Scripps Research Institute Molecular Screening Center, 2011).
Out of some 2,500 compounds screened, about 460 (18%) were called active.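 Rule for the calls: active = mean activation above a cutoff of low control average plus 3 SD from the earlier screen (cut at about 12% in these data); inactive = the rest.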 These entries were drawn from the full list.

assay: compound fluorescence interference without thin filaments, confirmation, artefact control for cardiac RTF calcium sensitizer project, biochemical (AID 504382); conditions: IANBD fluorescence interference counterscreen, buffer, EC20 Ca2+; at 7.2 µM; active compounds read high; scaled: EC20 calcium 0, EC100 calcium 100
Method in brief: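 Medium: MOPS buffer, 190 mM, with KCl, MgCl2, EGTA, NTA, DTT, pH 7.20; Dosing: one dose of 7.2 µM, 0.7% DMSO; Probe or stimulus: calcium at EC20 level, 0.472 mM final; Incubation: 15 min, 25 °C; Evaluation: compound fluorescence interference relative to control well signal range; Signal: fluorescence, 480/540 nm.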

Structure (SMILES)	fluorescence artifact activation
Cc1ccc(C(=O)NN2C(=O)/C(=C/c3cccn3C)SC2=S)cc1	4.27% (inactive)
COc1cccc(CNC(=O)CN(C)S(=O)(=O)c2ccc3c(c2)c(=O)n(C)c(=O)n3C)c1	0.24% (inactive)
COc1ccc(/C=C2\Oc3cc(OCC(=O)N4CCC[C@H]4CO)ccc3C2=O)c(OC)c1	0.23% (inactive)
CC(=O)N1C(=O)C(=C2C=C(C)OC(C)=C2)c2ccccc21	21.3% (active)
Nc1ccc2c(O)cc(S(=O)(=O)O)cc2c1	0.19% (inactive)
c1ccc(CCCN2CCN(c3ccccc3)CC2)cc1	0% (inactive)
COc1cc(/C=C2\N=C3CCCCCN3C2=O)ccc1O	-0.06% (inactive)
Cc1ccc(C)c(N2CCN(C(=O)c3cc4ccccn4n3)CC2)c1	4.58% (inactive)
Cc1ccc2nc(/C(C#N)=C\c3ccc(N4CCOCC4)o3)[nH]c2c1	16.5% (active)
COc1ccc(OC)c(NC(=O)c2cc(S(=O)(=O)N(C)C)ccc2N2CCCC2)c1	0.05% (inactive)
COCCn1c(SCC#N)nnc1-c1ccc([N+](=O)[O-])cc1	-0.11% (inactive)
CCN(CC)c1ccc(NC(=S)Nc2ccc(F)cc2)cc1	0.1% (inactive)
CN1CCCC(OC(=O)c2ccccc2Br)C1 (configuration not stated)	20.7% (active)
O=c1c2ccccc2nc2n1CCCN2	2.97% (inactive)
COc1ccc(CN2CNc3c(c(=O)n(C)c(=O)n3C)C2)cc1	6.35% (inactive)
Fc1ccc(-c2nc3ccncc3[nH]2)cc1	1.25% (inactive)
Cc1ccc(/C=C2/NC(=O)N(Cc3ccccc3)C2=O)s1	0.01% (inactive)
CCN1/C(=C/c2ccc3cc(C)ccc3[n+]2CC)Sc2ccc3sccc3c21	0.99% (inactive)
O=C(c1ccc(F)cc1)N1CCN=C1c1ccccc1	0.24% (inactive)
O=C(C1=NN(c2ccccc2)C2C(=O)N(c3ccc(Cl)cc3)C(=O)C12)c1ccccc1 (configuration not stated)	-0.02% (inactive)
CN1CCc2c(sc(/N=C/c3cccs3)c2C(N)=O)C1	-0.06% (inactive)
O=C(Nc1ccc(F)cc1F)c1ccc(COc2c(F)c(F)cc(F)c2F)o1	-0.01% (inactive)
Cc1nn(Cc2c(F)c(F)c(F)c(F)c2F)c(C)c1NC(=O)c1nn(C)c(C)c1Br	0.14% (inactive)
Nc1ccc2c3c(cccc13)-c1ccccc1-2	0.02% (inactive)
CCCN1C(=O)/C(=C\C=C2\N(CC)c3ccccc3C2(C)C)SC1=S	0.28% (inactive)
CCCCN=C1N/C(=C\c2ccco2)C(=O)N1c1ccccc1	78.2% (active)
CC(=O)C1=C(O)CCCC1=NCc1nc2ccccc2[nH]1	0.23% (inactive)
